# Test results from PubChem BioAssay AID2152 (The Scripps Research Institute Molecular Screening Center, 2009).
# The whole screen tested about 2,300 compounds, of which about 25 (1%) were called active.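 The calls were made as follows: active = mean inhibition over three replicate wells above the hit threshold derived in the earlier primary screen (cut at about 45% in these data); inactive = the rest.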 Many of the other results were omitted from the sample, so actives are more common in it than they were.
# Test system: Hepatitis C virus core protein (core106 dimerization)
# Test: blockers of core106 self-association – biochemical, TR-FRET, triplicate, confirmation (AID 2152);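 also: 0% = DMSO wells and 100% = unlabelled core106 competitor control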
# Conditions: TR-FRET GST-/Flag-core106 dimerization, HTRF; at 5 µM; hits give high values
# Method in brief: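 Test system: GST- and Flag-tagged HCV core106 peptides, dimerization via antibody TR-FRET / Amount: 17 nM Flag- plus 13.5 nM GST-core106 / Probe or stimulus: Eu(K)-anti-GST plus XL665-anti-FLAG antibodies / Compound dosing: one 5 µM dose, 0.5% DMSO / Times: 4 h incubation, 22.5 °C / Technique: TR-FRET, 340 nm excitation, 671/617 nm emission / Evaluation: percent inhibition from emission ratio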
row,Structure (SMILES),inhibition
1,Cc1ccc(NC(=O)c2cc(-c3ccc(C)o3)nc3ccccc23)cc1,-0.19% (inactive)
2,CCN1C=C(Cc2cccs2)C2=C(C1)C(c1cccs1)C(C#N)=C(N)O2 (stereo not given),-3.27% (inactive)
3,COc1ccc(C2CC(c3ccccc3)=NN2c2ccc(/C=N/NC(=O)c3ccncc3)cc2)cc1 (stereo not given),-1.14% (inactive)
4,CS(=O)(=O)N1CCc2cc(-c3csc(NC(=O)C(c4ccccc4)c4ccccc4)n3)ccc21,-5% (inactive)
5,Cc1ccccc1N1CC(C(=O)Nc2nnc(SCc3ccccn3)s2)CC1=O (stereo not given),0.24% (inactive)
6,CCOc1cc(/C=N/NC(N)=O)cc(Br)c1OCC(=O)Nc1cccc2ccccc12,2.46% (inactive)
7,COc1cccc2cc(/C(C)=N/Nc3nc(-c4cc(C)ccc4C)cs3)c(=O)oc12,16.7% (inactive)
8,O=C(NCCN1C(=O)S/C(=C\c2ccc(Cl)c(Cl)c2)C1=O)c1ccc2c(c1)C(=O)N(Cc1ccncc1)C2=O,6.43% (inactive)
9,O=C(Cn1cnc2sc(-c3ccccc3)cc2c1=O)NCc1ccco1,3.55% (inactive)
10,O=c1c2ccccc2nc2sc3ccccc3n12,-1% (inactive)
11,CC(=O)c1ccc(NC(=O)/C(=C\c2ccccc2)NC(=O)/C=C/c2ccccc2)cc1,-3.84% (inactive)
12,O=C(COc1ccccc1)Nc1ccc(-c2nnc(-c3ccco3)o2)cc1,21.3% (inactive)
13,Cc1nc2nc(SCC(=O)NCCCN3CCCCCC3)nn2c(C)c1Cc1ccccc1,13.3% (inactive)
14,O=C(Nc1ccc(N2CCCC2)c(Cl)c1)c1ccc2c(c1)OCCO2,-0.93% (inactive)
15,O=C(/C=C/c1ccc(Br)o1)OCc1nc2ccsc2c(=O)[nH]1,46% (active)
16,O=C(OCC(=O)N1CCN(C(=O)c2ccco2)CC1)c1cc(-c2ccco2)nc2ccccc12,30.6% (inactive)
17,COc1ccc(/C=C2\SC(=S)N(NC(=O)c3csc4c3CCCC4)C2=O)cc1,-8.8% (inactive)
18,COc1ccc(C(=O)N/N=C(\C)c2ccc3c(c2)C2C=CCC2C(c2ccccc2)N3)cc1 (stereo not given),1.09% (inactive)
19,COc1ccc(C(=O)N/C(=C/c2cccc3ccccc23)C(=O)NCCc2c[nH]c3ccccc23)cc1OC,-0.16% (inactive)
20,O=C(Nc1ccc2c(c1)OCO2)c1cc(-c2cccnc2)nc2ccccc12,-0.48% (inactive)
21,CCCCn1c(SCC(=O)Nc2cc(C)on2)nc2ccccc2c1=O,54.9% (active)
22,COc1cccc2c1NC(C(=O)O)C1CC=CC21 (stereo not given),8.1% (inactive)

row,Structure (SMILES),inhibition
1,COc1ccc(OC)c(-c2csc(NC(=O)CSc3ccc([N+](=O)[O-])cc3)n2)c1,-0.57% (inactive)
2,Cc1cc(C(=O)CSc2nnc(-c3ccc(OC(F)F)cc3)o2)c(C)n1Cc1cccs1,-10.5% (inactive)
3,Cc1cc(C)c(S(=O)(=O)N2CCOC2CNC(=O)C(=O)NCCc2ccc(S(N)(=O)=O)cc2)c(C)c1 (stereo not given),-0.31% (inactive)
4,O=C1COc2ccc(C(=O)COC(=O)/C=C/c3ccc(Br)o3)cc2N1,35.5% (inactive)
5,NC(=O)c1ccsc1NC(=O)COC(=O)/C=C/c1ccc([N+](=O)[O-])cc1,7.73% (inactive)
6,CSc1nc(SCC(=O)NCc2ccco2)c2c3c(sc2n1)CN(C)CC3,20.1% (inactive)
7,COc1ccc(/C=C/C(=O)Nc2cc(C)nn2-c2nc3ccccc3n2Cc2cccc([N+](=O)[O-])c2)cc1,-5.15% (inactive)
8,COc1ccc(CC(=O)Nc2ccc(-c3nnc(-c4ccccc4)o3)cc2)cc1OC,56.3% (active)
9,N#Cc1ccc(C23CC4(C2)[C@H](CN(P(=O)(c2ccccc2)c2ccccc2)[C@@H]4c2ccccc2)C3c2ccc(Cl)nc2)cc1 (stereo not given in full),8.04% (inactive)
10,COc1cc(-c2cc(C(=O)OCC(=O)Nc3ccc4c(c3)OCO4)c3ccccc3n2)cc(OC)c1OC,4.02% (inactive)
11,CC1(O)C(=O)C=C2C=C(c3ccc(C#N)cc3)OC=C2C1=O (stereo not given),55% (active)
12,CC(C)Cc1nc(N2CCN(C(=O)c3ccco3)CC2)c(C#N)c2c1CCC2,-9.13% (inactive)
13,COc1ccccc1CCNC(=O)c1cc(-c2ccccn2)nc2ccc(Br)cc12,-9.45% (inactive)
14,N#CC(=C1CCCC1)c1nc(-c2ccccc2O)cs1,-2% (inactive)
15,O=C1C2C3C=CC(C4CC34)C2C(=O)N1/N=C/c1ccc(-c2ccc(Cl)cc2[N+](=O)[O-])o1 (stereo not given),-5.46% (inactive)
16,Cc1cccc(N2CSC3=C(C#N)C(c4ccc(C)o4)CC(=O)N3C2)c1 (stereo not given),50.5% (active)
17,Cc1cc(C)c2nc(-c3ccccn3)cc(C(=O)Nc3ccc(S(=O)(=O)Nc4cc(C)on4)cc3)c2c1,14.4% (inactive)
18,Cc1c(C(=O)Nc2ccc(Cl)cc2)c2ccccn2c1C(=O)c1ccc([N+](=O)[O-])cc1,-5.31% (inactive)
19,CN(C(=O)COC(=O)c1cc(-c2ccco2)nc2ccccc12)C1CCS(=O)(=O)C1 (stereo not given),49.6% (active)
20,Cc1ccc2[nH]c(=O)c(CN(Cc3ccc4c(c3)OCO4)Cc3nnnn3Cc3ccco3)cc2c1,-2.73% (inactive)
21,Cn1c(SCC(=O)Nc2sccc2C#N)nnc1-c1ccccc1,-0.16% (inactive)
22,COc1ccccc1/C=c1\sc2nc(-c3ccco3)nn2c1=O,8.15% (inactive)

row,Structure (SMILES),inhibition
1,CC1CCc2sc(C(=O)N/N=C/c3ccc([N+](=O)[O-])cc3)cc2C1 (stereo not given),-11.5% (inactive)
2,COc1ccc(-n2nc3cc(C)c(NC(=S)NC(=O)c4ccccc4C)cc3n2)cc1,14.3% (inactive)
3,COc1ccccc1NS(=O)(=O)c1cc(NC(=O)Nc2ccc(Cl)cc2Cl)ccc1N1CCCCC1,-5.21% (inactive)
4,CCCN(CCC)C(=O)CC(c1ccc(F)cc1)c1ccco1 (stereo not given),-2.6% (inactive)
5,Cc1ccc(C2C(C#N)=C(N)SC(N)=C2C#N)c(C)c1,58% (active)
6,Cc1ccc(C)c(NC(=O)CSc2nc3nc(-c4cccs4)cc(C(F)(F)F)c3c(=O)[nH]2)c1,4.9% (inactive)
7,Cc1ccc(-c2cc(C(F)F)n3ncc(C(=O)Nc4c(C)nn(Cc5ccccc5Cl)c4C)c3n2)cc1,0.26% (inactive)
8,CN(C)c1ccc(/C=C/C=C2/SC(=S)N(c3ccccc3)C2=O)cc1,-12.6% (inactive)
9,Cc1ccccc1N1C(S)=C(C#N)C(=O)NC1c1ccco1 (stereo not given),9.88% (inactive)
10,O=C(Nc1nnc(-c2ccccc2Cl)o1)c1nc2ccccc2s1,-8.09% (inactive)
11,CN1CCc2c(sc3c2c(=O)n(-c2ccccc2)c2nnc(SCc4ccccc4)n32)C1,3.83% (inactive)
12,O=c1c2c3nc4ccccc4nc3n(/N=C/c3ccco3)c2ncn1CCC1=CCCCC1,2.56% (inactive)
13,Cc1sccc1C1C(C#N)=C(N)SC(N)=C1C#N,32.6% (inactive)
14,N=c1c(C(=O)NCc2ccco2)cc2c(=O)n3ccccc3nc2n1Cc1ccc(Cl)cc1,9.28% (inactive)
15,O=c1[nH]c(C(Cl)Cl)nc2sc3c(c12)CCN(Cc1ccccc1)C3,14.3% (inactive)
16,Cc1cccc(N2CC(C(=O)Nc3nnc(SCc4ccccn4)s3)CC2=O)c1 (stereo not given),21.3% (inactive)
17,CCc1ccc(-c2csc(NC(=O)C3=NN(c4ccccc4)C(=O)CC3)n2)cc1,-3.1% (inactive)
18,O=C(c1cc(-c2ccccn2)nc2ccc(Br)cc12)N1CCN(S(=O)(=O)c2ccccc2)CC1,17% (inactive)
19,Cc1cc(C(=O)OCC(=O)c2cccc([N+](=O)[O-])c2)c2cccc(C)c2n1,13.6% (inactive)
20,COc1ccc(CC(=O)Nc2ccc(-c3nnc(-c4ccccc4)o3)cc2)cc1,11.4% (inactive)
21,C/C=C\C=C/C(=O)Nc1cccc(C2=NOC3(C2)C[C@@H](C(N)=O)N(C(=O)[C@H]2CCC(=O)N2)C3)c1 (stereo not given in full),-14.3% (inactive)
22,O=C(NC(=S)Nc1ccc(-c2ccc(CO)o2)cc1)c1cccs1,-8.29% (inactive)

row,Structure (SMILES),inhibition
1,CC1(C)Cc2c(C#N)c(N3CCN(C(=O)c4ccccc4Cl)CC3)nc(-c3ccco3)c2CS1,16.3% (inactive)
2,CCOC(=O)C1=C(c2ccccc2)NC(=S)NC1c1cc([N+](=O)[O-])ccc1OC (stereo not given),-1.99% (inactive)
3,O=C(COC(=O)c1cccc(S(=O)(=O)N2CCc3ccccc3C2)c1)NCc1ccco1,2.63% (inactive)
4,O=C(Nc1ccc(Cl)c([N+](=O)[O-])c1)c1cnccn1,6.55% (inactive)
5,O=C(OCC(=O)c1ccc(Cl)s1)c1cnccn1,1.14% (inactive)
6,COc1ccc(NC(=O)NNC(=O)COc2ccc3cc(Br)ccc3c2)c(OC)c1,0.29% (inactive)
7,COc1ccc(C(=S)N2CCOCC2)cc1OC(=O)c1cc([N+](=O)[O-])c(C)c([N+](=O)[O-])c1,3.86% (inactive)
8,Cc1[nH]c2ccccc2c1CCNC(=O)c1ccc2c(c1[N+](=O)[O-])C(=O)c1ccccc1C2=O,-6.67% (inactive)
9,O=C(Cn1c(=O)c2c(ncn2C2CCCC2)n(Cc2ccccc2)c1=O)N1CCc2ccccc21,5.72% (inactive)
10,Cc1oc(-c2ccc(Cl)cc2)cc1-c1nn2c(-c3ccoc3C)nnc2s1,52.5% (active)
11,Cc1ccc(C)c(N2CCN(C(=O)CSc3ccsc3[N+](=O)[O-])CC2)c1,12.5% (inactive)
12,CC(C)(C)c1nnc2sc(SC/C(O)=C(\C#N)c3nc4ccccc4[nH]3)nn2c1=O,0.37% (inactive)
13,COc1cc(C(=O)NCC(=O)OCC(=O)c2cccc3ccccc23)cc(OC)c1OC,-3.85% (inactive)
14,COc1ccccc1C(CCN(Cc1cccs1)C(C)=O)c1ccco1 (stereo not given),-3.29% (inactive)
15,CC(=O)NS(=O)(=O)c1ccc(NC(=O)c2cc(-c3ccc(C)c(C)c3)nc3ccccc23)cc1,5.8% (inactive)
16,C=CCN1C=C2C(=O)C(C)(OC(=O)CCc3ccccc3)C(=O)C=C2C=C1c1ccc(C#N)cc1 (stereo not given),0.52% (inactive)
17,O=C(NNC(=O)c1cccc(-n2cccc2)c1)c1ccc(F)cc1,9.23% (inactive)
18,Cc1cccc(N2CC(C(=O)Nc3nnc(SCC(=O)N4CCOCC4)s3)CC2=O)c1 (stereo not given),11.4% (inactive)
19,CN(CC(=O)Nc1sccc1C#N)C1CCCCC1,6.43% (inactive)
